Source: ChEMBL document CHEMBL2150999, “Design, synthesis and biological evaluation of benzo[e][1,2,4]triazin-7(1H)-one and [1,2,4]-triazino[5,6,1-jk]carbazol-6-one derivatives as dual inhibitors of beta-amyloid aggregation and acetyl/butyryl cholinesterase” (Eur J Med Chem, 2012)
Converted amounts (≈) assume the structure as drawn. The source made the active and inactive calls. No cut-off for these calls is given here.

Experiments:
[1] = target: Cholinesterase (Equus caballus) (UniProt P81908); experiment: Inhibition of equine serum BChE using butyrylthiocholine iodide as substrate at 10 uM after 20 mins by Ellman's method
Cholinesterase (Equus caballus), sequence (P81908 whole entry): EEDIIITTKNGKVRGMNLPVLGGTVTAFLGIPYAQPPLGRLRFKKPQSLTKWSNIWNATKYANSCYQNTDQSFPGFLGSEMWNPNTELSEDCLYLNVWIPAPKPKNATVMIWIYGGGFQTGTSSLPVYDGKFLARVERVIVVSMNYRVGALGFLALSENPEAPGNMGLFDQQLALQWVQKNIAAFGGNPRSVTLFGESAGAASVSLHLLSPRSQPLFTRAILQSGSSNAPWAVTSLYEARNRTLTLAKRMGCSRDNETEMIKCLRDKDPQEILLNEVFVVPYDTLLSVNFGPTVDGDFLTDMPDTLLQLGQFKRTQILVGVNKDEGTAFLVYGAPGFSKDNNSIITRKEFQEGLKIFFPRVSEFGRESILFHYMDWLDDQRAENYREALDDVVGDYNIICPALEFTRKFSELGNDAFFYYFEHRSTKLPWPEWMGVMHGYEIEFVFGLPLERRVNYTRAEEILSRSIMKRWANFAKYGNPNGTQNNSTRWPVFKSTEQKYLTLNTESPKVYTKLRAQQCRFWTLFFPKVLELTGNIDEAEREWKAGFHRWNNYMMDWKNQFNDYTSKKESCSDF

[2] = Inhibition of HFIP-induced amyloid beta (1-40) aggregation after 2 hrs by thioflavin T fluorescence method
Procedure, shortened: (§1)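 Pre-monomerized Aβ1-40 (HFIP-dissolved, lyophilized) at 30 µM in PBS (0.01 M, NaCl 0.1 M, pH 7.4) with 2% HFIP and 10% DMSO, coincubated with compound in triplicate at 25 °C for 2 h. Sample mixed with 25 µM ThT in 0.025 M phosphate pH 6.0; excitation 440 nm, emission 485 nm. Peptide-free blanks subtracted; % inhibition versus control. Primary screen at 100 µM. IC50 from 5–7 concentrations (200–0.01 µM) tested in duplicate, three independent experiments.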

[3] = target: Acetylcholinesterase (Electrophorus electricus) (UniProt O42275); experiment: Inhibition of electric eel AChE using acetylthiocholine iodide as substrate at 10 uM after 20 mins by Ellman's method
Acetylcholinesterase (Electrophorus electricus), sequence (O42275 24-633 limits assumed): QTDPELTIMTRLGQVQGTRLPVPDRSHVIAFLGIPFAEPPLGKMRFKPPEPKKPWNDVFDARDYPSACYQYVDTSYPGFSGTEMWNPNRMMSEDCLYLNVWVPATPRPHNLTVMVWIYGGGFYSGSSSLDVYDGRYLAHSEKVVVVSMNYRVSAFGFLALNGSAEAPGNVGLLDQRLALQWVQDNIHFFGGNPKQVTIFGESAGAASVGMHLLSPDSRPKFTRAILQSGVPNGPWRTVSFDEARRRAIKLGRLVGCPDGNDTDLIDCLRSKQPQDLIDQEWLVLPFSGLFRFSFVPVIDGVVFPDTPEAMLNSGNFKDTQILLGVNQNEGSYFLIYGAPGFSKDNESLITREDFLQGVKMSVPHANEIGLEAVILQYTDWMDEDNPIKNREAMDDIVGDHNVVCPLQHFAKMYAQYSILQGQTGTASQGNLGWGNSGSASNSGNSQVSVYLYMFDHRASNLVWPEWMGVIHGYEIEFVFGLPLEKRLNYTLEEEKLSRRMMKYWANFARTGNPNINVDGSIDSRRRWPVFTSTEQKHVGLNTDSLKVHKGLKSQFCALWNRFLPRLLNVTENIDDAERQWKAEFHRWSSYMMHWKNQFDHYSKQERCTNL

[4] = Inhibition of HFIP-induced amyloid beta (1-40) aggregation at 100 uM after 2 hrs by thioflavin T fluorescence method; procedure, shortened: as §1
[5] = target: Cholinesterase (Equus caballus, UniProt P81908); experiment: Inhibition of equine serum BChE using butyrylthiocholine iodide as substrate after 20 mins by Ellman's method
Cholinesterase, sequence (P81908 whole entry): as the sequence (P81908 whole entry) above
Procedure, shortened: (§2)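 Enzyme (eel AChE 463 U/mg or equine serum BChE 13 U/mg) in 0.1 M phosphate buffer pH 8.0 with DTNB, preincubated with inhibitor 20 min at 25 °C. Then acetylthiocholine or butyrylthiocholine iodide added; absorbance rise at 412 nm read 5.0 min at 25 °C. DMSO below 1%. IC50 from nonlinear regression of response/log(concentration), six to seven concentrations, 1×10^-8 to 1×10^-4 M. Means of three independent experiments.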

[6] = Aqueous solubility of the compound in PBS buffer; type: physicochemical
Procedure, shortened: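 Preliminary solubility in the incubation medium (PBS with up to 10% ethanol cosolvent) measured by UV spectroscopy; used to set the maximum soluble test concentration.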

[7] = Inhibition of amyloid beta (1-40) beta-sheet transition assessed as decrease in beta-sheet level after 7 days by CD spectroscopic analysis relative to control
Procedure, shortened: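 Aβ1-40 (50 µM) in PBS with 10% ethanol, alone or with compound (10 or 50 µM), incubated at 37 °C without agitation. CD spectra 195–250 nm were recorded at room temperature in a 0.1 cm cell, with buffer/ethanol or inhibitor blank baseline subtracted. Absolute ellipticity at 215 nm was followed over time and expressed relative to the control plateau.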

[8] = Inhibition of amyloid beta (1-40) fibrillation assessed as extended fibrillar weft formation at 50 uM after 7 days by TEM analysis
Procedure, shortened: (§3)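 Aβ1-40 (50 µM) in PBS/10% ethanol, with compound at 10 or 50 µM, incubated at 37 °C for up to 10 days. Aliquots taken at 7 days were applied to carbon-coated grids and negatively stained with 2% w/v uranyl acetate. Imaged by TEM at 60 kV and 39 000-fold magnification, compared with self-aggregating control.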

[9] = Inhibition of amyloid beta (1-42) aggregation at 100 uM measured at 8 hrs and 24 hrs by thioflavin T fluorescence method
Procedure, shortened: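 Aβ1-42 (30 µM) in PBS/10% DMSO at 37 °C, alone or with compound at 100 µM. ThT fluorescence (ex 440, em 485 nm) read at 8 h and 24 h, reported in arbitrary units; mean ± SEM of three independent experiments.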

[10] = target: Acetylcholinesterase (Electrophorus electricus, UniProt O42275); experiment: Inhibition of electric eel AChE using acetylthiocholine iodide as substrate after 20 mins by Ellman's method; procedure, shortened: as §2
Acetylcholinesterase, sequence (O42275 whole entry): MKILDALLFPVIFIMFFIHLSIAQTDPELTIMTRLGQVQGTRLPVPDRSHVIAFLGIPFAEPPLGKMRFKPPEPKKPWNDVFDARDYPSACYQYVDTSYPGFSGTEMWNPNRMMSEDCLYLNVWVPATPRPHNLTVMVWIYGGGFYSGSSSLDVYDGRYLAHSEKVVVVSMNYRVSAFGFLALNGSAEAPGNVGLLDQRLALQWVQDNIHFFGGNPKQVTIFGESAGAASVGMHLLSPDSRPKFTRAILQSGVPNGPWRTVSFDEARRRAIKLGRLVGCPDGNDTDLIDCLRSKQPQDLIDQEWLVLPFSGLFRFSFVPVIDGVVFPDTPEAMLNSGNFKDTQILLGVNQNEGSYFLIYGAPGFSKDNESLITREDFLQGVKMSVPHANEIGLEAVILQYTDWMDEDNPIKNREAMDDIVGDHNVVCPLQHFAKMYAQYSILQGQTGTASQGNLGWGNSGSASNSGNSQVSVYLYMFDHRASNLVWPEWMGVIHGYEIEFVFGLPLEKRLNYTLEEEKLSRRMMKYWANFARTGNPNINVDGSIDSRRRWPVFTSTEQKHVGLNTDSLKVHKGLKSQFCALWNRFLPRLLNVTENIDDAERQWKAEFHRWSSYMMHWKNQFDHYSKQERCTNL

[11] = Inhibition of amyloid beta (1-40) fibrillation assessed as isolated fibrillar aggregates formation at 10 uM after 7 days by TEM analysis; procedure, shortened: as §3

Row | Structure (SMILES) | inhibition [1] [%] | IC50 [2] [nM] | inhibition [3] [%] | inhibition [4] [%] | other results
1 | CC1CCCN(c2cc3nc(-c4ccccc4)nn4c5ccccc5c(c2=O)c34)C1 (stereo not given) | 53 | 5500 | 27 |  | 
2 | CC1CCN(c2cc3nc(-c4ccccc4)nn(-c4ccccc4)c-3cc2=O)CC1 | 11 |  | 48 | 68 | 
3 | O=c1ccc2nc(-c3ccccc3)nn(-c3ccccc3)c-2c1 | 27 |  | 47 | 39 | 
4 | CN(CCCCCCCCNc1cc2nc(-c3ccccc3)nn3c4ccccc4c(c1=O)c23)Cc1ccccc1 | 25 |  | 46 | 60 | 
5 | CN(c1ccccc1)c1cc2nc(-c3ccccc3)nn(-c3ccccc3)c-2cc1=O | 11 |  | 57 | 51 | 
6 | O=c1cc2n(-c3ccccc3)nc(-c3ccccc3)nc-2cc1N1CCCc2ccccc21 | 10 | 6700 | 41 |  | 
7 | O=c1cc2n(-c3ccccc3)nc(-c3ccccc3)nc-2cc1N1CCC(c2ccccc2)CC1 | 10 | 1500 | 35 |  | 
8 | CN(CCCCCCCCN(C)c1cc2nc(-c3ccccc3)nn(-c3ccccc3)c-2cc1=O)Cc1ccccc1 |  | 65000 | 50 |  | IC50 [5]: 310 nM
9 | O=c1c(N2CCC(c3ccccc3)CC2)cc2nc(-c3ccccc3)nn3c4ccccc4c1c23 | 11 | 3900 | 48 |  | 
10 | O=c1cc2n(-c3ccccc3)nc(-c3ccccc3)nc-2cc1N1CCCCC1 | 7 | 7100 | 39 |  | 
11 | CN1CCN(c2cc3nc(-c4ccccc4)nn(-c4ccccc4)c-3cc2=O)CC1 | 12 |  | 55 | 55 | 
12 | O=c1cc2n(-c3ccccc3)nc(-c3ccccc3)nc-2cc1N1CCOCC1 | 0 |  | 42 | 48 | 
13 | CC1CC(C)CN(c2cc3nc(-c4ccccc4)nn(-c4ccccc4)c-3cc2=O)C1 (stereo not given) | 18 | 1200 | 46 |  | 
14 | CCN(CC)c1cc2nc(-c3ccccc3)nn(-c3ccccc3)c-2cc1=O | 19 | 17000 | 55 |  | 
15 | O=c1cc2n(-c3ccccc3)nc(-c3ccccc3)nc-2cc1N1CCc2ccccc2C1 | 14 |  | 47 | 68 | 
16 | O=c1ccc2nc(-c3ccccc3)nn3c4ccccc4c1c23 | 59 | 6100 | 46 |  | solubility [6]: 50 µM (≈ 14.9 µg/mL); inhibition [7]: inactive; inhibition [8]: Active; inhibition [9]: Active
17 | CN(C)CCCN(C)c1cc2nc(-c3ccccc3)nn(-c3ccccc3)c-2cc1=O | 18 |  | 46 | 45 | 
18 | CC1CCCN(c2cc3nc(-c4ccccc4)nn(-c4ccccc4)c-3cc2=O)C1 (stereo not given) | 25 | 730 | 55 |  | 
19 | CN(c1cc2nc(-c3ccccc3)nn(-c3ccccc3)c-2cc1=O)C1CCCCC1 | 37 | 4000 | 55 |  | 
20 | O=c1cc2n(-c3ccccc3)nc(-c3ccccc3)nc-2cc1Nc1ccccc1 | 9 |  | 57 | 13 | 

Row | Structure (SMILES) | inhibition [1] [%] | IC50 [2] [nM] | inhibition [3] [%] | inhibition [4] [%] | other results
21 | O=c1cc2n(-c3ccccc3)nc(-c3ccccc3)nc-2cc1N1CCN(c2ccccc2)CC1 | 15 |  |  | 53 | IC50 [10]: 2200 nM
22 | O=c1cc2n(-c3ccccc3)nc(-c3ccccc3)nc-2cc1N1CCSCC1 | 0 |  | 42 | 62 | 
23 | COc1cc2nc(-c3ccccc3)nn3c4ccccc4c(c1=O)c23 | 11 |  | 52 | 33 | 
24 | O=c1cc2n(-c3ccccc3)nc(-c3ccccc3)nc-2cc1N1CCCCCC1 | 47 | 2800 | 46 |  | 
25 | CN(CCCCCCCCNc1cc2nc(-c3ccccc3)nn(-c3ccccc3)c-2cc1=O)Cc1ccccc1 | 28 | 21000 | 45 |  | 
26 | CN(Cc1ccccc1)c1cc2nc(-c3ccccc3)nn3c4ccccc4c(c1=O)c23 | 26 | 4100 | 53 |  | 
27 | O=c1c(O)c(-c2ccc(O)c(O)c2)oc2cc(O)cc(O)c12 |  |  |  |  | inhibition [9]: Active
28 | CC1CCCCN1c1cc2nc(-c3ccccc3)nn(-c3ccccc3)c-2cc1=O (stereo not given) | 22 | 370 | 0 |  | inhibition [9]: Active
29 | CN(CCCCCCCCN(C)c1cc2nc(-c3ccccc3)nn3c4ccccc4c(c1=O)c23)Cc1ccccc1 |  | 1400 | 55 |  | inhibition [9]: Active; IC50 [5]: 25 nM
30 | CN(C)CCCN(C)c1cc2nc(-c3ccccc3)nn3c4ccccc4c(c1=O)c23 |  | 7600 | 49 |  | IC50 [5]: 4000 nM
31 | CCN(Cc1ccccc1)c1cc2nc(-c3ccccc3)nn(-c3ccccc3)c-2cc1=O | 13 | 2100 | 53 |  | 
32 | O=c1cc2n(-c3ccccc3)nc(-c3ccccc3)nc-2cc1N1CCN(Cc2ccccc2)CC1 | 18 |  | 56 | 61 | 
33 | O=c1cc2n(-c3ccccc3)nc(-c3ccccc3)nc-2cc1N1CCCC1 | 15 |  | 54 | 68 | 
34 | COc1cc2nc(-c3ccccc3)nn(-c3ccccc3)c-2cc1=O | 15 |  | 47 | 60 | 
35 | CN(Cc1ccccc1)c1cc2nc(-c3ccccc3)nn(-c3ccccc3)c-2cc1=O | 22 | 1000 | 56 |  | 
36 | O=c1cc2n(-c3ccccc3)nc(-c3ccccc3)nc-2cc1Sc1ccccc1 | 6 |  | 49 | 42 | 
37 | CCN(CC)c1cc2nc(-c3ccccc3)nn3c4ccccc4c(c1=O)c23 | 54 | 1400 | 46 |  | 
38 | CN(CCCCCN(C)c1cc2nc(-c3ccccc3)nn(-c3ccccc3)c-2cc1=O)Cc1ccccc1 |  | 1400 |  |  | solubility [6]: 10 µM (≈ 5.18 µg/mL); inhibition ([7]; concentration not given here): 40%; inhibition [11]: Active; inhibition [9]: Active; IC50 [10]: 1500 nM; IC50 [5]: 1900 nM
39 | O=c1c(N2CCCC2)cc2nc(-c3ccccc3)nn3c4ccccc4c1c23 | 52 | 2000 | 44 |  | 
